Laboratory results reported in publication PMC3040319 (Pharmaceutical Research, 2010).
Marks after values point to notes of the source that are not given here.

Experiments:
[1] = Plasma platinum pharmacokinetics in Oct1+/+ and Oct1-/- mice; type: in vivo, mouse; settings: single i.v. 8 mg/kg
How it was run: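 Male FVB Oct1+/+ and Oct1-/- mice (8 weeks) received a single tail-vein dose of 8 mg/kg in saline. Heparinised plasma was taken by heart puncture at 15 and 30 min and at 1, 2, 3, 4, 8, 10, 24 and 48 h. Total Pt in 5 μl plasma and in urine was measured by ICP-MS. Parameters (Vss, CL, renal CL) came from two-compartment analysis.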

[2] = Tissue accumulation of platinum in Oct1+/+ and Oct1-/- mice; type: in vivo, mouse; settings: for Brain Normalized platinum / Heart Normalized platinum / Intestine Normalized platinum / Kidney Normalized platinum / Liver Normalized platinum / Muscle Normalized platinum: divided by plasma concentration
How it was run: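 Male FVB Oct1+/+ and Oct1-/- mice (8 weeks) were given 8 mg/kg in saline i.v. by tail vein and killed 1 h later. Liver, kidney, heart, lung, brain, intestine, spleen and muscle were snap-frozen. Total Pt was measured by ICP-MS in 10–30 mg tissue and reported as nmol/g tissue; plasma was reported in μM.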

[3] = OCT1 KO mice, 1 h after IV 8 mg/kg
[4] = OCT1 WT mice, 1 h after IV 8 mg/kg

SMILES: [NH3+][Pt-2]([NH3+])([Cl])[n+]1ccccc1 (stereo not drawn) [CDPCP, cis-diammine(pyridine)chloroplatinum(II)]
- contribution of renal clearance to total clearance of platinum from plasma ([1]; both Oct1+/+ and Oct1-/- mice): about 50%
- volume of distribution, Oct1 wild-type as fold of Oct1-/- [1]: 1.77 fold
- total platinum in plasma, fold higher in Oct1-/- than wild-type mice ([2]; 1 h after 8 mg/kg): 1.3 fold
- Brain Absolute platinum, OCT1 WT/KO ratio ([2]; 1 h after IV 8 mg/kg): 0.9
- Brain Normalized platinum, OCT1 WT/KO ratio ([2]; 1 h after IV 8 mg/kg): 1.2
- Heart Absolute platinum, OCT1 WT/KO ratio ([2]; 1 h after IV 8 mg/kg): 0.6**
- Heart Normalized platinum, OCT1 WT/KO ratio ([2]; 1 h after IV 8 mg/kg): 0.8*
- Intestine Absolute platinum, OCT1 WT/KO ratio ([2]; 1 h after IV 8 mg/kg): 2.8*
- Kidney Absolute platinum, OCT1 WT/KO ratio ([2]; 1 h after IV 8 mg/kg): 0.7*
- Kidney Normalized platinum, OCT1 WT/KO ratio ([2]; 1 h after IV 8 mg/kg): 1.0
- Liver Absolute platinum, OCT1 WT/KO ratio ([2]; 1 h after IV 8 mg/kg): 2.1**
- Muscle Absolute platinum, OCT1 WT/KO ratio ([2]; 1 h after IV 8 mg/kg): 0.8*
- Muscle Normalized platinum, OCT1 WT/KO ratio ([2]; 1 h after IV 8 mg/kg): 1.0
- Plasma platinum, OCT1 WT/KO ratio ([2]; 1 h after IV 8 mg/kg): 0.8**
- Brain Absolute platinum [2, 3]: 0.487 ± 0.128 pmol/g tissue
- Heart Absolute platinum [2, 3]: 15.4 ± 1.83 pmol/g tissue
- Intestine Absolute platinum [2, 3]: 32.3 ± 14.2 pmol/g tissue
- Kidney Absolute platinum [2, 3]: 44.3 ± 11.5 pmol/g tissue
- Liver Absolute platinum [2, 3]: 38.2 ± 8.51 pmol/g tissue
- Muscle Absolute platinum [2, 3]: 2.08 ± 0.292 pmol/g tissue
- Plasma platinum [2, 3]: 17.2 ± 2.11 µM
- Brain Normalized platinum [2, 3]: 0.0282 ± 0.00518 ml/g tissue
- Heart Normalized platinum [2, 3]: 0.898 ± 0.0813 ml/g tissue
- Intestine Normalized platinum [2, 3]: 1.84 ± 0.571 ml/g tissue
- Kidney Normalized platinum [2, 3]: 2.47 ± 0.552 ml/g tissue
- Liver Normalized platinum [2, 3]: 2.23 ± 0.440 ml/g tissue
- Muscle Normalized platinum [2, 3]: 0.122 ± 0.0201 ml/g tissue
- Brain Absolute platinum [2, 4]: 0.436 ± 0.116 pmol/g tissue
- Heart Absolute platinum [2, 4]: 9.77 ± 1.20 pmol/g tissue
- Intestine Absolute platinum [2, 4]: 90.9 ± 28.0 pmol/g tissue
- Kidney Absolute platinum [2, 4]: 32.1 ± 2.93 pmol/g tissue
- Liver Absolute platinum [2, 4]: 81.8 ± 9.31 pmol/g tissue
- Muscle Absolute platinum [2, 4]: 1.62 ± 0.144 pmol/g tissue
- Plasma platinum [2, 4]: 13.5 ± 1.72 µM
- Brain Normalized platinum [2, 4]: 0.0328 ± 0.0114 ml/g tissue
- Heart Normalized platinum [2, 4]: 0.725 ± 0.0747 ml/g tissue
- Intestine Normalized platinum [2, 4]: 7.13 ± 2.47 ml/g tissue
- Kidney Normalized platinum [2, 4]: 2.40 ± 0.374 ml/g tissue
- Liver Normalized platinum [2, 4]: 6.09 ± 0.792 ml/g tissue
- Muscle Normalized platinum [2, 4]: 0.121 ± 0.0118 ml/g tissue
